Published values collected from several papers.
Compare with care: the assays were run in different laboratories. pIC50: −log10 of the molar value. ≈ marks a conversion by molar mass, not a printed value.

SMILES	target or system	test	test system	conditions	measurement	result
CC(C)C[C@@H](NC(=O)[C@H](C)NC(=O)CNC(=O)[C@@H](NC=O)C(C)C)C(=O)N[C@@H](C)C(=O)N[C@@H](C(=O)N[C@H](C(=O)N[C@@H](C(=O)N[C@@H](Cc1c[nH]c2ccccc12)C(=O)N[C@H](CC(C)C)C(=O)N[C@@H](Cc1ccc2[nH]ccc2c1)C(=O)N[C@H](CC(C)C)C(=O)N[C@@H](Cc1c[nH]c2ccccc12)C(=O)N[C@H](CC(C)C)C(=O)N[C@@H](Cc1c[nH]c2ccccc12)C(=O)NCCO)C(C)C)C(C)C)C(C)C	MCF7	cell growth or viability, SRB	–	48 h	GI50	0.106 µM
O=C(N1CCC2(CC1)OCC(CN1CCCCS1(=O)=O)O2)C1(c2ccc(Cl)cc2)CCCC1 (centres unmarked)	Chikungunya virus	viral replication, inhibitor	–	40 µM	inhibition	55%
O=C(NCc1ccc(F)cc1)c1cn(Cc2ccc(C(F)(F)F)cc2)c2ccc(Oc3ccccc3)cc2c1=O	MCF7	cell growth or viability, MTT	–	–	pIC50	> 4.92
O=C(Nc1ccc(Cl)cc1)Nc1cccc(-c2cn(Cc3ccc(Br)cc3)nn2)c1	MCF7	cell growth or viability, CCK-8	–	50 µM, 48 h	viability	96.5%
COc1cccc(C=Nc2ccc(SCc3cc(=O)c(O)co3)cc2)c1	–	DPPH scavenging, absorbance	–	30 min	pIC50	4.93
CC(Oc1ccc(O)cc1)(P(=O)(O)O)P(=O)(O)O	Chikungunya virus	viral replication	Vero	–	pIC50	3.26
O=C(NCc1ccc(F)cc1)c1cn(Cc2ccc(F)cc2)c2ccc(Oc3ccccc3)cc2c1=O	MCF7	cell growth or viability, MTT	–	24 h	pIC50	< 3.30
O=C(N1CCC2(CC1)OCC(CNS(=O)(=O)c1ccc(-c3ccccc3)cc1)O2)C1(c2ccccc2)CCCC1 (centres unmarked)	Chikungunya virus	viral replication, inhibitor	–	40 µM	inhibition	75%
S=c1[nH]nc(NCNc2n[nH]c(=S)s2)s1	Xanthomonas oryzae	microbial growth	–	–	EC50	16 µg/mL (≈ 57.5 µM)
O=c1cc(CSc2ccc(N=Cc3ccc(O)cc3)cc2)occ1O	–	DPPH scavenging, absorbance	–	30 min	pIC50	5.05
O=C(NCc1ccccc1)c1cn(Cc2ccc(C(F)(F)F)cc2)c2ccc(Oc3ccccc3)cc2c1=O	MCF7	cell growth or viability, MTT	–	48 h	pIC50	5.19
Cc1ccc(C=Nc2ccc(SCc3cc(=O)c(O)co3)cc2)cc1	–	DPPH scavenging, absorbance	–	30 min	pIC50	5.04
O=C(NCc1ccc(C(F)(F)F)cc1)c1cn(Cc2ccc(Cl)cc2)c2ccc(Oc3ccccc3)cc2c1=O	MCF7	cell growth or viability, MTT	–	24 h	pIC50	3.75
O=c1cc(CSc2ccc(N=Cc3ccccc3[N+](=O)[O-])cc2)occ1O	–	DPPH scavenging, absorbance	–	30 min	pIC50	4.85
CC[C@H](C)C[C@H](C)CCCCCCCCC(=O)N[C@H]1C[C@@H](O)[C@@H](NCCN)NC(=O)[C@@H]2[C@@H](O)CCN2C(=O)[C@H]([C@H](O)CCN)NC(=O)[C@H]([C@H](O)[C@@H](O)c2ccc(O)cc2)NC(=O)[C@@H]2C[C@@H](O)CN2C(=O)[C@H]([C@@H](C)O)NC1=O	Candidozyma auris	microbial killing, broth dilution	–	48 h	MFC	8 µg/mL (≈ 7.32 µM)
Cc1cccc(C=Nc2ccc(SCc3cc(=O)c(O)co3)cc2)c1	–	DPPH scavenging, absorbance	–	30 min	pIC50	4.57
CC(C)C[C@@H](NC(=O)[C@H](C)NC(=O)CNC(=O)[C@@H](NC=O)C(C)C)C(=O)N[C@@H](C)C(=O)N[C@@H](C(=O)N[C@H](C(=O)N[C@@H](C(=O)N[C@@H](Cc1c[nH]c2ccccc12)C(=O)N[C@H](CC(C)C)C(=O)N[C@@H](Cc1ccc2cc[nH]c2c1)C(=O)N[C@H](CC(C)C)C(=O)N[C@@H](Cc1c[nH]c2ccccc12)C(=O)N[C@H](CC(C)C)C(=O)N[C@@H](Cc1c[nH]c2ccccc12)C(=O)NCCO)C(C)C)C(C)C)C(C)C	MCF7	cell growth or viability, SRB	–	48 h	GI50	0.11 µM
